Screening results as filed in PubChem.
The list is not random: actives were taken first. Their share in the collection is about 1.9%.
Furin inhibitor = human furin inhibitors, primary screen, biochemical, fluorescence intensity | inhibition, % at 20 µM or 30 µM | P09958 | purified furin, fluorogenic substrate cleavage | hit rate 0.061% among 220,000; in the data active = inhibition above about 25%
Target sequence (P09958 108-714 limits assumed): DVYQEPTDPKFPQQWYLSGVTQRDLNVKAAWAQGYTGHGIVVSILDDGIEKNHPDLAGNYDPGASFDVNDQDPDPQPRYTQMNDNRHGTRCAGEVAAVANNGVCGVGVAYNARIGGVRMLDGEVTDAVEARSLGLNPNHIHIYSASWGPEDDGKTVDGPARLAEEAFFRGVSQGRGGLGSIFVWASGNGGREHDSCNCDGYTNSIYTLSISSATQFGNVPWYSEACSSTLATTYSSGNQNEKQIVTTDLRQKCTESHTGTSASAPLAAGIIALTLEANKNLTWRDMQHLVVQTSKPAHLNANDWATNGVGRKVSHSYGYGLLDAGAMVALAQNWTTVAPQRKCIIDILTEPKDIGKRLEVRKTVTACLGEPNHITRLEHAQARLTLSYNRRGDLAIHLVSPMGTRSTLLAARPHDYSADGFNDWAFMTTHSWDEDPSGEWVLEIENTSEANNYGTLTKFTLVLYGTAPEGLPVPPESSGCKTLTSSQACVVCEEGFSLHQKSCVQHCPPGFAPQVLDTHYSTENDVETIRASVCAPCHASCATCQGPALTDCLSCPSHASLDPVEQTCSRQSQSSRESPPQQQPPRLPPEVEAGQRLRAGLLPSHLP
HSV replic up = enhancers of HSV replication in host cells, fold increase, host cell viability; maximum fold increase; hit rate 0.005% among 220,000; HSV replication augmentation in cells; AID 1956, 2009; in the data active = maximum fold increase above about 1.5; tested in PC3 cells
Ins promoter up = insulin promoter activators in MIN6 cells, imaging, high-content screening, mouse beta cells; hit rate 0.3% among 190,000; MIN6 insulin promoter-GFP reporter; active compounds read high; z-score at 5 µM;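 active = z-score above 3 at 5 µM with at least 500 cells counted in the well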
Autophagy HCS = autophagy modulators in MEF cells, primary screen, imaging, high-content, MEF GFP-LC3. calls only at 10 µM (by protocol). hit rate 0.98% among 190,000. MEF GFP-LC3 puncta imaging; test concentration mostly 10 µM;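 active = percentage of spot-positive cells more than 3 SD above its plate mean, without a fluorescence outlier flag or 80% toxicity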;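 also: spot-positive cell cutoff set from DMSO-treated cells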
b-catenin transl = modulators of beta-catenin nuclear translocation, primary screen, imaging, HeLa cells, immunofluorescence, high-content | nuclear translocation activity, % at 5 µM | hit rate 0.3% among 190,000;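 active = nuclear translocation activity above 50% at 5 µM, with a well cell count of 50 or more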;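 also: per-cell ratio of nuclear to cytoplasmic median beta-catenin stain intensity; plate controls were DMSO negative control for no effect and GSK-3 inhibitor IX positive control for full effect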
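Test system: human HeLa cell line; Doses: 5 µM primary, 0.02–20 µM confirmation; Incubation: 24 h compound exposure, 37°C; Detection: beta-catenin immunofluorescence imaging with DAPI; Read-out: beta-catenin nuclear/cytoplasmic ratio, % activation.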
MT stabilizer = microtubule stabilizers in HeLa cells, primary screen, imaging, high-content imaging. % tubulin-high responders, % at 10 µM. HeLa tubulin immunostaining HCS, 24 h; share of cells brighter than vehicle mean+2SD. AID 2205, 2009. hit rate 0.83% among 200,000;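 active = plate Z-score above 3 for both tubulin-high and condensed-nucleus cell shares, with cell loss under 80%, at 10 µM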;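 also: anti alpha tubulin signal scored within the nucleus-defined area of each cell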
Numbers without * were called inactive; i = inactive; ? = inconclusive; . = no result given; + = active, no number.

SMILES	Furin inhibitor	HSV replic up	Ins promoter up	Autophagy HCS	b-catenin transl	MT stabilizer
Cc1nc(-c2cccc(Br)c2)ccc1C(=O)O	-12	i	0.39	i	-1	5
Cc1nc(N)nc(COc2ccccc2)n1	-19	i	0.19	.	-6	.
Cc1cc(NC(=O)COC(=O)C(Cc2ccccc2)NC(=O)c2ccco2)no1 (centres undefined)	-15	i	1.7	+	-8	2
CC[n+]1c(/C=C/c2c[nH]c3ccccc23)ccc2cc(C)ccc21	11	.	?	+	37	80*
COc1cccc(N2CC(O)=C(c3nc4ccccc4c(=O)[nH]3)C2=N)c1	-21	i	0.42	+	109*	26*
Cc1c(C(=O)Nc2cc(S(=O)(=O)N3CCOCC3)ccc2N2CCOCC2)oc2ccccc12	-12	i	-2.2	i	-3	1
C[C@H](NC(CCc1ccccc1)C(=O)O)C(=O)N1CCC[C@H]1C(=O)O (some centres undefined)	.	i	.	.	.	.
O=C(CSc1nnc(-c2ccco2)c(-c2ccco2)n1)Nc1ccccc1	-10	i	-0.22	i	4	3
Cc1cccc(NC(=O)c2cccc3c2-c2ccccc2C3=O)n1	-25	i	0.12	i	0	2
CC(C)CC(c1nnnn1Cc1ccccc1)N1CCN(C(=O)c2ccco2)CC1 (centres undefined)	-17	i	-0.95	i	-6	5
N#C/C(=C/c1ccc(-c2ccc(S(N)(=O)=O)cc2)o1)C(=O)Nc1ccccc1	-9	i	-0.74	i	0	3
CCOC(=O)/C(C#N)=C/c1cc2ccccc2nc1Cl	-12	i	.	i	.	2
CC[n+]1c(/C=C/C=C/N(C(C)=O)c2ccccc2)sc2ccccc21	-1	.	?	+	.	75
CCN(CC)c1ccc(/C=C2\CCC(/C=N/NC(=O)c3ccc(=O)n(C)c3)=C2N2CCOCC2)cc1	-18	?	2.3	+	-1	7
COC(=O)c1cn(C(=O)OC)c2ccccc12	-19	i	.	i	2	4
Cc1ccc2sc(NNC(=O)c3cc(-c4cccs4)nc4ccccc34)nc2c1C	-11	.	-0.13	i	-1	4
Cc1ccc2[nH]c(-c3cccc(F)c3)cc(=O)c2c1	-22	i	0.32	i	.	27*
COc1cc(N2CCCC2)c(OC)cc1/C=C1/NC(=S)NC1=O	-12	?	.	+	4	4
Cc1cc(C)c2nc(SCC#N)cc(C)c2c1	-14	i	-1.6	i	3	4
Cc1ccc(Nc2cc(C)nc(NCc3ccccc3)n2)cc1	-7	i	-0.03	i	0	30*
CNc1ccc(Br)cc(C(=O)/C=C/c2cccc(OC)c2)c1=O	2	i	.	i	38	13*
O=C(Nc1ccc(Cl)cn1)c1cccc(F)c1	0	i	0.16	i	100*	39*
C/C(=N\NC(=O)CC1N=C(Cc2ccccc2)NNC1=O)c1ccc(Br)cc1 (centres undefined)	-16	i	0.36	.	0	.
COC(=O)CCC(=O)Nc1sc(C)c(C)c1C(N)=O	-22	i	1.1	i	2	3
N#CC1=C(N)C(C#N)(C#N)[C@H](c2ccoc2)[C@H]2CN(Cc3ccccc3)CC=C12	-11	?	.	+	5	3
SMILES	Furin inhibitor	HSV replic up	Ins promoter up	Autophagy HCS	b-catenin transl	MT stabilizer
Cc1ccc2c(c1)N/C(=C(\C=C(/Cl)[N+](=O)[O-])[N+](=O)[O-])N2	-19	i	0.22	i	-4	2
COc1ccc2cc3cc(C(=O)Nc4ccccc4N4CCN(C)CC4)oc3nc2c1	1	?	-2.9	+	-1	43
O=C(CSc1nc(-c2ccco2)cc(C(F)(F)F)n1)Nc1ccc2c(c1)CCC2	-10	i	0.87	i	3	47*
CCCN(CCC)CCNC(=O)CCC(=O)Nc1ccc2nc(N3CCN(C)CC3)cc(C)c2c1	-72	i	-0.22	i	-3	2
Cc1ccc(-c2cnc3c(Cl)c(C)nn3c2)cc1	-6	i	-0.01	i	41	17
Cc1ccc([N+](=O)[O-])cc1N	-26	i	0.41	i	4	3
COc1cc(-c2cc(-c3ccc(O)cc3)nc(N)c2C#N)ccc1O	1	i	1	i	0	1
Cc1[nH]c(=S)[nH]c(=O)c1Cc1ccc(OCC(C)C)cc1	-23	i	.	i	11	15*
Cn1c2ccccc2n2c(=O)c(Cl)c(-c3ccccc3)c(C#N)c12	14	i	-0.29	+	-1	2
O=C(N/N=C/c1cccc(F)c1)c1c(O)c2c([nH]c1=O)CCCC2	6	i	0.01	i	-1	1
CC(C)(C)C(=O)c1sc2nc(-c3cccs3)cc(C(F)(F)F)c2c1N	-25	?	.	+	-5	12
O=C1NC(c2ccc(Cl)cc2)Nc2ccccc21 (centres undefined)	-7	i	-0.19	i	1	22*
Cc1cc(C(=O)N/N=C/c2ccc(C)o2)c2ccccc2n1	0	i	0.14	i	32	15*
Cn1c(=O)oc2cc(S(=O)(=O)N3CCC(C(=O)NCc4cccs4)CC3)ccc21	-19	i	0.2	i	.	2
CCOC(=O)N1CCC(=NNc2nc3ccccc3s2)CC1	-11	i	-1	.	-1	.
Cc1ccc(NC(=O)CCS(=O)(=O)c2ccccc2)cc1S(=O)(=O)N1CCOCC1	-17	i	0.04	i	-2	2
O=S(=O)(CCSc1nc2ccccc2o1)c1nc2ccccc2s1	-12	i	.	+	.	3
CCN1c2ccccc2NC2C1C(C(C)=O)C(=O)N2c1ccc(Cl)cc1 (centres undefined)	-21	?	.	+	-3	3
Cc1ccc(OCc2n[nH]c(=S)n2C2CCCCC2)cc1	-16	i	0.34	i	-2	2
COCCn1c(SCC(=O)Nc2ccc(C)cc2C)nc2c(oc3ccccc32)c1=O	-15	i	1.6	+	.	4
